MC4R antag cAMP: antagonists of human melanocortin 4 receptor (MC4R) | P32245 | 360,000 tested, 0.48% active | MC4R-expressing cells, MTII-stimulated cAMP, LANCE TR-FRET | inhibition, % at 6.5 µM | AID 540295;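 active = inhibition above its plate's cutoff, the mean of tested wells on that plate plus 3 SD, cut at about 29% in these data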
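Assay system: human MC4R-expressing U2OS cells; reagent: Melanotan II stimulation of cells; dosing: 6.5 µM single dose; timing: compound 30 min, challenge 1 h, detection 1 h; signal: TR-FRET cAMP assay; replicates: one well per compound, no replicates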
TLR4-MyD88 BLA: TLR4-MyD88 interaction inhibition in cells | HeLa CL3-4 TLR4/MyD88 BLA complementation, FRET ratio | inhibition, % at 8.4 µM | 200,000 tested, 0.18% active | AID 861; in the data active = inhibition above about 25%
NTR1 agonist: activates human neurotensin receptor 1; activation, % at 20 µM; NTR1-U2OS beta-arrestin-GFP spot imaging, agonist mode; P30989; 330,000 tested, 0.17% active;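 active = activation at or above 40% of the spot to cytoplasm intensity ratio, with at least 20 cells analyzed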
Target sequence (P30989 whole entry, looked up): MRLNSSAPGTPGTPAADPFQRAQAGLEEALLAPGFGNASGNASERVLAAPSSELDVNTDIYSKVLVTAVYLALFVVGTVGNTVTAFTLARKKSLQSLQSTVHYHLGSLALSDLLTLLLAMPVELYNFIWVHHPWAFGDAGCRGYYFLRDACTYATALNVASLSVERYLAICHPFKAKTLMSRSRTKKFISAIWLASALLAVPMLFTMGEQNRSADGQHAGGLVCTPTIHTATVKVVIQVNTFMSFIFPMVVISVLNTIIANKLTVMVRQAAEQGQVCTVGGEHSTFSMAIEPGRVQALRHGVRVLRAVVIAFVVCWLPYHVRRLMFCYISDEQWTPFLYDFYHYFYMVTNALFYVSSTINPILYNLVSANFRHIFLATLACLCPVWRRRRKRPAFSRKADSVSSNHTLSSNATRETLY
NOD2 RIPK2 PPI: inhibitors of human NOD2-RIPK2 interaction; O43353; CHO BLA complementation NOD2-RIPK2, CCF4 ratio; inhibition, % at 4.98 µM; 360,000 tested, 0.38% active; in the data active = inhibition above about 21%
TLR9-MyD88 inh: inhibitors of human TLR9-MyD88 binding; CHO BLA complementation TLR9-MyD88, CCF4 FRET ratio; inhibition, % at 4.98 µM; 340,000 tested, 0.21% active; Q9NR96+Q99836;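 active = inhibition above the mean over all tested compounds plus 3 SD, cut at about 21% in these data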
MC4R barr agon: human MC4R agonism via beta-arrestin; U2OS MC4R beta-arrestin complementation, luminescence; percent of melanotan II response, DMSO zero; activation, % at 8.9 µM; 360,000 tested, 0.98% active; AID 540308;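 active = activation above a per-plate cutoff, the mean activation of sample wells on that plate plus 3 SD, cut at about 8% in these data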
A number is an active result; . = inactive; / = no result given. The list is not random: actives were taken first. Their share in the collection is about 1.9%.

SMILES	MC4R antag cAMP	TLR4-MyD88 BLA	NTR1 agonist	NOD2 RIPK2 PPI	TLR9-MyD88 inh	MC4R barr agon
COc1ccc(C(=O)Nc2ccc(Nc3ccccc3)cc2)cc1Br	.	/	.	.	.	9.4
Cc1ccc(OCC(=O)NNC(=O)C2CCN(c3ncccn3)CC2)cc1	.	.	.	.	.	.
Cc1c(CCOC(=O)C23CC4CC(CC(C)(C4)C2)C3)sc[n+]1CC(=O)c1ccccc1	.	.	.	.	.	9.3
O=C(/C=C/c1ccc(OCCCF)cc1)NCc1ccc(Cl)c(Cl)c1	.	.	.	.	.	8.9
C/C=C/c1cccc(-c2nc(C(=O)N3CCN(C)CC3)cc3c2[C@@H](CCO)N(C(=O)NC(C)C)C3)c1	/	/	/	.	/	/
CCCCCCCCNCCS(=O)(=O)NCc1ccccc1	.	/	/	.	.	.
COc1cccc(OCC(O)CN2CCN(c3ccc(Cl)cc3)CC2)c1 (stereo not drawn)	.	/	.	.	.	.
Clc1ccc(CSc2nnc(-c3c[nH]c4ccccc34)o2)cc1	.	.	.	.	.	8.6
COc1ccc(/C=C\C(=O)O[C@@H]2C(O)C(O[C@@H]3OC(C)[C@H](O[C@@H]4OCC(O[C@H]5O[C@H](CO)[C@@H](O)C(O)C5O)C(O)C4O)C(O)C3O)[C@H](OC(=O)[C@]34CCC(C)(C)C[C@@H]3C3=CCC5[C@@]6(C)CC(O)C(O[C@@H]7OC(CO)C(O)[C@H](O)[C@H]7O)[C@@](C)(C(=O)O)C6CC[C@@]5(C)[C@]3(CO)CC4)O[C@H]2C)cc1 (stereo partly drawn)	66	/	.	.	24	.
Cc1ccc(O)c(NC2=C(Cl)C(=O)N(Cc3ccccc3)C2=O)c1	.	.	/	.	.	8.7
O=C1CC(c2ccc(O)cc2)Oc2cc(O)cc(O)c21 (stereo not drawn)	.	.	.	.	.	.
O=C1CCCCC1C(Nc1ccc(Cl)cc1)c1ccccc1 (stereo not drawn)	.	.	.	.	.	8.9
CC1=C(C)CC(C(=O)NNC(=O)c2csc(C)c2C)C(C(=O)O)C1 (stereo not drawn)	.	.	.	.	.	.
NC(Cc1ccc(Cl)cc1)c1csc(NC(=O)NCC2CCCCC2)n1 (stereo not drawn)	.	/	/	.	/	8.5
COc1ccc2c(c1)N(S(=O)(=O)c1ccccc1)CCC2=O	.	.	.	.	.	.
CCOC(=O)N1CCN(c2ncnc3c2[nH]c2ccc(F)cc23)CC1	.	.	.	.	.	.
O=C(NCCCN1CCOCC1)c1ccc(/C=C2\Oc3ccccc3N(Cc3ccccc3F)C2=O)cc1	.	/	.	.	.	8.9
N#C/C(=C/c1ccccc1OCc1ccc(F)cc1)c1ccc(C(=O)O)cc1	.	/	.	.	.	.
CCCN1C(=O)/C(=C/c2ccc(C)s2)SC1=Nc1ccc(OC)cc1	.	.	.	.	.	.
Clc1ccccc1OCc1nnc(-c2ccccc2Br)o1	.	.	.	.	.	.
C[C@@H]1CN([C@@H](C)CO)C(=O)c2cccc(NC(=O)C3CCOCC3)c2O[C@H]1CN(C)S(=O)(=O)c1ccc(Cl)cc1	.	/	.	.	.	.
OCC1(Cc2cccc(Cl)c2)CCCN(Cc2cnn(-c3ccccc3)c2)C1 (stereo not drawn)	.	.	.	.	.	.
O=C(CSc1nnc(-c2ccc(Br)cc2)o1)Nc1cccc2ccccc12	.	.	.	.	.	9.1
O=C1C=CC(=O)N1c1ccc(OC(F)F)cc1	37	.	/	.	.	.
O=C(Nc1nc2c(s1)CCCC2)c1nn(Cc2ccccc2)c(=O)c2ccccc12	.	.	.	.	.	.
SMILES	MC4R antag cAMP	TLR4-MyD88 BLA	NTR1 agonist	NOD2 RIPK2 PPI	TLR9-MyD88 inh	MC4R barr agon
CCCCc1cc(=O)oc2cc(C)cc(OCC(=O)Nc3cccnc3)c12	.	/	.	.	.	8.7
CCOC(=O)c1csc(N/N=C2\CCCc3ccccc32)n1	.	/	42	.	.	.
O=C(Cc1ccccc1)N/N=C/c1ccc(-c2ccc([N+](=O)[O-])cc2)o1	.	.	.	.	.	.
COc1ccc(C(=O)OCC(=O)c2c[nH]c3ccccc23)c(OC)c1	.	/	.	.	.	.
CN(C)CCCN(C(=O)c1ccc2c(c1)CCCC2)c1nc2ccc(Cl)cc2s1	.	.	.	.	.	9.1
CC1=C(C)/C(=N\OS(=O)(=O)c2ccccc2)C=CC1=O	.	.	.	76	.	.
CCCNC(=O)c1ccc(COc2ccc(C)cc2)o1	.	/	.	.	.	.
CCN(CC)S(=O)(=O)c1cccc(NC(=O)Nc2cccc(C(F)(F)F)c2)c1	.	.	41	.	.	.
COc1ccc(C2(c3ccc(OC)cc3)NC(=O)N(CC(=O)NC3CCS(=O)(=O)C3)C2=O)cc1 (stereo not drawn)	.	/	.	.	.	.
CC(c1ccc(O)cc1)(c1ccc(O)cc1)c1ccc(CCBr)cc1	.	/	.	.	.	17.7
COc1ccc(NC(=O)c2ccc(NC3CC(=O)N(c4ccc(C)cc4C)C3=O)cc2)cc1 (stereo not drawn)	.	/	.	.	.	8.2
COc1ccc(/C=C/c2ccc3c(Br)ccc(O)c3n2)cc1	.	/	.	.	.	.
COc1cc(NC(=S)NC(=O)c2ccccc2F)ccc1NC(=O)c1ccco1	.	.	.	.	.	9.1
CN(C)c1cccc(NC(=O)c2ccco2)c1	.	.	.	.	.	.
CC1CCCCN1CCNC(=O)c1ccc2c(c1)N(Cc1ccccc1F)C(=O)c1ccccc1S2=O (stereo not drawn)	.	/	.	.	.	.
O=C(COC(=O)c1cccc(Br)c1)NC(=O)NC1CCCC1	.	/	.	.	.	8.8
O=S(=O)(c1ccccc1F)N1CCC(c2nc3ccccc3[nH]2)CC1	.	/	.	.	.	.
COc1ccc(CNC(=O)C2(C)Cc3c(-c4ccc5c(c4)OCO5)ccnc3O2)cc1OC (stereo not drawn)	.	/	/	.	/	.
C[C@@H]1CC[C@]2(C(=O)O[C@@H]3O[C@H](CO)[C@@H](O)[C@H](O)[C@H]3O)CC[C@]3(C)C(=CCC4[C@@]5(C)CC[C@H](O[C@@H]6OC[C@H](O)[C@H](O[C@@H]7O[C@H](CO)[C@@H](O)[C@H](O)[C@H]7O)[C@H]6O)C(C)(C)C5CC[C@]43C)C2[C@]1(C)O (stereo partly drawn)	.	/	.	.	.	.
Cc1cc(NC(=O)CSc2nc3ccccc3c(=O)n2Cc2ccccc2)no1	.	.	.	.	.	8.5
Cc1ccc(Cn2c(SCC(=O)Nc3cc(C)on3)nc3ccccc3c2=O)cc1	.	.	.	.	.	8.8
N=c1c[n+](N2CCOCC2)[n-]o1	31	.	.	.	.	.
Fc1ccc(-c2nc3c(-c4ccc(Cl)cc4)cnn3cc2CCN2CCOCC2)cc1	.	.	.	.	.	8.8

Compound activity (PubChem)
